Experimental data from ChEMBL document CHEMBL1147848, “1-(5-Carboxy- and 5-carbamoylindol-1-yl)propan-2-ones as inhibitors of human cytosolic phospholipase A2alpha: bioisosteric replacement of the carboxylic acid and carboxamide moiety” (Bioorg Med Chem, 2007).
pIC50: −log10 of the molar value. Active and inactive are the calls of the source. The rule behind the calls is not given here.

Assays:
[1] = biological target: T1, Cytosolic phospholipase A2 (Homo sapiens, UniProt P47712); assay: Inhibition of human platelet cPLA2-alpha assessed as arachidonic acid release by vesicle assay
T1 sequence (P47712 whole entry): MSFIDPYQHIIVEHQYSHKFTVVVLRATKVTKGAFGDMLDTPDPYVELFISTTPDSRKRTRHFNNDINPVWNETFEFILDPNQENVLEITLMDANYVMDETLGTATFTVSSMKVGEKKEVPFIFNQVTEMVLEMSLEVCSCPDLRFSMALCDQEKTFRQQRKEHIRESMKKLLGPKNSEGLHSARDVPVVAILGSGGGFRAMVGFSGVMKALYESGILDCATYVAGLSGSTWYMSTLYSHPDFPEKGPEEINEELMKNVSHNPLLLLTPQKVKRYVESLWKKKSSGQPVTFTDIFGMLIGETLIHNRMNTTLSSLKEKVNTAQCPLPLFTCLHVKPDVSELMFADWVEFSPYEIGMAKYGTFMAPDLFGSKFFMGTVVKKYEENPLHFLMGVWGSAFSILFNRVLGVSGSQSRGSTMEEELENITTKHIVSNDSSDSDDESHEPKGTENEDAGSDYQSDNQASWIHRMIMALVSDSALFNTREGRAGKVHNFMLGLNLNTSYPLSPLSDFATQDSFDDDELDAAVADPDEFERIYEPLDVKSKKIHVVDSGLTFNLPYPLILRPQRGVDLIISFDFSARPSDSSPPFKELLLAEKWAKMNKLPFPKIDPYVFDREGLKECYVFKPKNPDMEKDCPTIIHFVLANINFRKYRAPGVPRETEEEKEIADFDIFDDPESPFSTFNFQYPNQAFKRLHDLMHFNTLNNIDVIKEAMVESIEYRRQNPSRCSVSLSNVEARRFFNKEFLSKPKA
Summary of the method: (§1)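 cPLA2α isolated from human platelets. Highest test concentration 10 µM, kept low to limit inhibitor mole fraction in the interface. Incubated 60 min. Released arachidonic acid is cleaned up by solid-phase extraction, then quantified by reversed-phase HPLC with UV detection at 200 nm.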

[2] = biological target: T2, Cytosolic phospholipase A2 (Homo sapiens) (UniProt P47712); assay: Inhibition of human platelet cPLA2-alpha assessed as arachidonic acid release at 10 uM by vesicle assay; summary of the method: as §1
T2 sequence (whole entry): T1 sequence (P47712 whole entry)

pIC50 [1]	Structure (SMILES)	also measured
6.51	CCCCCCCCc1ccc(OCC(=O)Cn2ccc3cc(S(=O)(=O)NC)ccc32)cc1	
	CCCCCCCCc1ccc(OCC(=O)Cn2ccc3cc(-c4nc(CC)no4)ccc32)cc1	Activity [2]: inactive
5.96	CCCCCCCCc1ccc(OCC(=O)Cn2ccc3cc(-c4nnn[nH]4)ccc32)cc1	
6.41	CCCCCCCCc1ccc(OCC(=O)Cn2ccc3cc(S(N)(=O)=O)ccc32)cc1	
	CCCCCCCCc1ccc(OCC(=O)Cn2ccc3cc(/C=C4\SC(=O)NC4=O)ccc32)cc1	inhibition [2]: 29%
6.43	CCCCCCCCc1ccc(OCC(=O)Cn2ccc3cc(C(=O)NC)ccc32)cc1	
6.30	CCCCCCCCc1ccc(OCC(=O)Cn2ccc3cc(S(=O)(=O)N(C)C)ccc32)cc1	
6.08	CCCCCCCCc1ccc(OCC(=O)Cn2ccc3cc(C(=O)N(C)C)ccc32)cc1	
	CCCCCCCCc1ccc(OCC(=O)Cn2ccc3cc(-c4nc(Cc5ccccc5)no4)ccc32)cc1	Activity [2]: inactive
6.30	CCCCCCCCc1ccc(OCC(=O)Cn2ccc3cc(C(=O)N4CCOCC4)ccc32)cc1	
5.46	CCCCCCCCc1ccc(OCC(=O)Cn2ccc3cc(-c4noc(=O)[nH]4)ccc32)cc1	

Structure (SMILES)	pIC50 [1]	also measured
CCCCCCCCc1ccc(OCC(=O)Cn2cc(C(=O)OC)c3cc(C(=O)O)ccc32)cc1	8.30	
CCCCC/C=C\C/C=C\C/C=C\C/C=C\CCCC(=O)C(F)(F)F [ARACHIDONYL TRIFLUOROMETHYLKETONE]	5.64	
